Experimental data from paper PMC4116148 (Biochemistry, 2014).
fluorescein = fluorescein: fluorescein label on the Lys side chain

Molecular target: T1, EHD1-EH (Homo sapiens, UniProt Q9H4M9)
T1 sequence (Q9H4M9 444-532 limits assumed): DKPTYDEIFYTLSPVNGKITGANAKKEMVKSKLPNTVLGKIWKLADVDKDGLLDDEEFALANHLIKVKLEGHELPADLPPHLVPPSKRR
Assay: Fluorescence polarization
Assay type: binding
Summary of the method: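 Fluorescein-labelled peptide probes mixed with the EHD1 EH domain; binding read by fluorescence polarization. Buffer: 25 mM MOPS (pH 6.8), 1 mM CaCl2, 15 mM NaCl, 1.5% DMSO, 0.1% Tween 20.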

Substance | binding to EHD1-EH (up to 67 μM EHD1-EH, 15 mM NaCl) | loss of affinity (FP direct binding, reduced charge analogue relative to cNPF1^Flu) [fold]
-YAPAEEGK(Flu)- (cyclo(YAPAEEGK(fluorescein))) [cAPA^Flu] | No binding was observed | –
-YNPFEAGK(Flu)- (cyclo(YNPFEAGK(fluorescein))) [cNPF5^Flu] | – | 3
